Reference: ChEMBL document CHEMBL2384924, “Antagonists for the orphan G-protein-coupled receptor GPR55 based on a coumarin scaffold” (J Med Chem, 2013)
Activity calls are given as the source filed them.

Legend:
[1] = target: T1, G-protein coupled receptor 55 (Homo sapiens, UniProt Q9Y2T6); assay: Agonist activity at human GPR55 transfected in CHO cells at 10 uM after 90 mins by beta-arrestin translocation assay; assay type: cell-based
Method in brief: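 CHO cells stably expressing human GPR55 (β-galactosidase fragment complementation) were seeded at 20,000 cells/well in Opti-MEM with 2% FCS for 24 h at 37°C. Compound was diluted in PBS with 10% DMSO and 0.1% BSA, screened at 10 µM and incubated 90 min at 37°C. Galacton-Star/Emerald-II/lysis buffer (1:5:19) was added for 60 min at RT, then luminescence was read. Response is relative to 1 µM LPI (100%).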

[2] = target: T2, Cannabinoid receptor 1 (Homo sapiens, UniProt P21554); assay: Displacement of [3H]-CP55,940 from human CB1 receptor transfected in CHOK1 cells at 10 uM; assay type: cell-based; conditions: CHO-K1
T2 sequence (P21554 whole entry): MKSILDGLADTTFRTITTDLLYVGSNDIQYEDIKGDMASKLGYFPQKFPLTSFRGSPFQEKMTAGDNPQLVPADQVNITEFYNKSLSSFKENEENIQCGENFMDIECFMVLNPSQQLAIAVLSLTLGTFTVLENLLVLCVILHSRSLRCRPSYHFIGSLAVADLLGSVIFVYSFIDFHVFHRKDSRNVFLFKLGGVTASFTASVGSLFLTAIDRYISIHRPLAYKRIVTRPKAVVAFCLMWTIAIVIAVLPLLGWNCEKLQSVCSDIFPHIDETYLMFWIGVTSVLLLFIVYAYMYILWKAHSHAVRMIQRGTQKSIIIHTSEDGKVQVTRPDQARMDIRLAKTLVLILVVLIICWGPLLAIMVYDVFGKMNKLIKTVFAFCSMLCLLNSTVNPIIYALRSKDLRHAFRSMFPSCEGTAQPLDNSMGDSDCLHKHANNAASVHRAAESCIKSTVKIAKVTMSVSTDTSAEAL
Method in brief: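 Human CB1 from membrane preparations of stably transfected CHO cells, 25 µg protein per vial. Competition with [3H]CP55,940 at 0.1 nM final, with test compound at 10 µM, read as % inhibition of radioligand binding. Final DMSO 2.5%. Three independent experiments in duplicate.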

[3] = target: T3, N-arachidonyl glycine receptor (Homo sapiens) (UniProt Q14330); assay: Antagonist activity at human GPR18 transfected in CHO cells assessed as delta9-THC-induced beta-arrestin recruitment at 10 uM incubated 60 mins prior to delta9-THC addition by beta-arrestin translocation assay; assay type: cell-based; parameters: scale not given: the % may be the effect or the level left
T3 sequence (whole entry): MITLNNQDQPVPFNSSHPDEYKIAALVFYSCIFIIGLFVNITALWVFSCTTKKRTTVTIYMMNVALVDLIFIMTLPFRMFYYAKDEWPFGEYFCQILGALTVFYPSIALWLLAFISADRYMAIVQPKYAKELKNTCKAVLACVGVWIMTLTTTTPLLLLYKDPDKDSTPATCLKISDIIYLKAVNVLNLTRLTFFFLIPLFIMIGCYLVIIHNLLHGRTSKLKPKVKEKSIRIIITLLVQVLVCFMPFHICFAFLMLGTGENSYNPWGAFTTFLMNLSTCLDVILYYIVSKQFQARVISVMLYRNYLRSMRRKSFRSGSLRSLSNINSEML
Method in brief: (§1)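 CHO cells stably expressing human GPR18 were seeded at 20,000 cells/well for 24 h at 37°C. Compound in PBS/10% DMSO/0.1% BSA was added 60 min before the GPR18 agonist 3 at 10 µM. The supplier's detection reagent was used, and luminescence was read after 60 min at RT. Screening was at 10 µM (% inhibition); IC50 from concentration-inhibition curves. Three independent experiments in duplicate.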

[4] = target: T4, N-arachidonyl glycine receptor (Homo sapiens, UniProt Q14330); assay: Antagonist activity at human GPR18 transfected in CHO cells assessed as delta9-THC-induced beta-arrestin recruitment incubated 60 mins prior to delta9-THC addition by beta-arrestin translocation assay; assay type: cell-based; method in brief: as §1
T4 sequence (Q14330 whole entry): T3 sequence (whole entry)

[5] = target: T1, G-protein coupled receptor 55; assay: Antagonist activity at human GPR55 transfected in CHO cells assessed as inhibition of LPI-induced beta-arrestin recruitment incubated 60 mins prior to LPI addition by beta-arrestin translocation assay; assay type: cell-based
Method in brief: (§2)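 CHO cells stably expressing human GPR55 were seeded at 20,000 cells/well for 24 h at 37°C. Compound in PBS/10% DMSO/0.1% BSA was added 60 min before 1 µM LPI. Galacton-Star/Emerald-II/lysis buffer (pH 8) was applied for 60 min at RT, with luminescence read-out. Screening was at 10 µM (% inhibition). IC50 was measured where inhibition exceeded 60%. Three independent experiments in duplicate.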

[6] = target: T5, Cannabinoid receptor 2 (Homo sapiens, UniProt P34972); assay: Displacement of [3H]-CP55,940 from human CB2 receptor transfected in CHOK1 cells at 10 uM; assay type: cell-based; conditions: CHO-K1
T5 sequence (P34972 whole entry): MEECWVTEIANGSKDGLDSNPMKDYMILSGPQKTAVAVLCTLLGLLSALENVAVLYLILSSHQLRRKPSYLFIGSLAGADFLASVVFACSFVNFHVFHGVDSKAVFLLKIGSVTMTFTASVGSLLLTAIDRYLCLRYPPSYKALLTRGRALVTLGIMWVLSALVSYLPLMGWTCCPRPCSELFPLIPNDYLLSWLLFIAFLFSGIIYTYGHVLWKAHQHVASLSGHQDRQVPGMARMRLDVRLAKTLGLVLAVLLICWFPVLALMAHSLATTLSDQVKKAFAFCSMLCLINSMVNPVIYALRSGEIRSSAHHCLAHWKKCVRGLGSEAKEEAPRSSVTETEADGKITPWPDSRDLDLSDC
Method in brief: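 Competition binding used membranes from CHO cells stably expressing human CB2 (1 µg protein per vial) and [3H]CP55,940 at 0.1 nM final. Compound stocks were in DMSO (2.5% final). Compound was tested at 10 µM as % inhibition of radioligand binding. Three independent experiments in duplicate.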

[7] = target: T5, Cannabinoid receptor 2; assay: Displacement of [3H]-CP55,940 from human CB2 receptor transfected in CHOK1 cells; assay type: cell-based, CHO-K1
Method in brief: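 CHO cells stably expressing human CB2 supplied the membranes, 1 µg protein per vial. Compounds were screened at 10 µM, and full competition curves were run where inhibition was about 50% or more. Three independent experiments in duplicate.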

[8] = target: T2, Cannabinoid receptor 1; assay: Displacement of [3H]-CP55,940 from human CB1 receptor transfected in CHOK1 cells; assay type: cell-based, CHO-K1
[9] = target: T5, Cannabinoid receptor 2; assay: Agonist activity at human CB2 receptor expressed in CHOK1 cells assessed as […] of forskolin-stimulated cAMP level at 10 uM; assay type: functional, cell-based; conditions: CHO-K1
[10] = target: T2, Cannabinoid receptor 1; assay: Agonist activity at human CB1 receptor expressed in CHOK1 cells assessed as […] of forskolin-stimulated cAMP level at 10 uM; assay type: functional, cell-based; conditions: CHO-K1
[11] = target: T2, Cannabinoid receptor 1; assay: Antagonist activity at human CB1 receptor expressed in CHOK1 cells assessed as inhibition of forskolin-stimulated cAMP level at 10 uM; assay type: functional, cell-based; conditions: CHO-K1
[12] = target: T5, Cannabinoid receptor 2; assay: Antagonist activity at human CB2 receptor expressed in CHOK1 cells assessed as inhibition of forskolin-stimulated cAMP level at 10 uM; assay type: functional, cell-based; conditions: CHO-K1
[13] = target: T1, G-protein coupled receptor 55; assay: Antagonist activity at human GPR55 transfected in CHO cells assessed as inhibition of LPI-induced beta-arrestin recruitment at 10 uM incubated 60 mins prior to LPI addition by beta-arrestin translocation assay; assay type: cell-based; parameters: scale not given: the % may be the effect or the level left; method in brief: as §2

T1 sequence (Q9Y2T6 whole entry, the tested form may be a part): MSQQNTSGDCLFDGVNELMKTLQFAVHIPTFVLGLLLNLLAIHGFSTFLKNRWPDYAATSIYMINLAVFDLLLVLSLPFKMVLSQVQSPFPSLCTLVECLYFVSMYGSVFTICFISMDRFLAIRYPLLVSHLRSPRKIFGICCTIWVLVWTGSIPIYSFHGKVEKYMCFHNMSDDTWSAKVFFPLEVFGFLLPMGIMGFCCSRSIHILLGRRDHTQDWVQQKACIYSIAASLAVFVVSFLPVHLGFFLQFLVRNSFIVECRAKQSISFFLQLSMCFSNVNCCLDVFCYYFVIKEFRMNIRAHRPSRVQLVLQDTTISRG

| SMILES | Activity [1] | Activity [2] | Activity [3] | IC50 [4] | IC50 [5] | Activity [6] | Ki [7] | Ki [8] | Activity [9] | Activity [10] | inhibition [11] | inhibition [12] | Activity [13] |
| --- | --- | --- | --- | --- | --- | --- | --- | --- | --- | --- | --- | --- | --- |
| COc1cccc(Cc2cc3c(OC)cc(Br)cc3oc2=O)c1 | inactive | 38% | 31% | > 10 µM | 3.99 µM | – | – | – | – | – | – | – | – |
| Cc1cc2c(C(C)C)ccc(C)c2oc1=O | inactive | 26% | 11% | > 10 µM | 3.45 µM | 0% | > 10000 nM | > 10 µM | – | – | – | – | – |
| Cc1c(O)c(C)c2cc(Cc3ccccc3)c(=O)oc2c1C | inactive | 21% | 16% | > 10 µM | 9.32 µM | – | 3420 nM | > 10 µM | – | – | – | – | – |
| CCCCCc1cc(OC)c2cc(Cc3ccccc3OC)c(=O)oc2c1 | inactive | – | 20% | > 10 µM | 6.35 µM | – | – | – | Active | Active | – | – | – |
| Cc1ccc(C(C)C)c2cc(Cc3ccccc3O)c(=O)oc12 | inactive | 31% | 32% | > 10 µM | 1.77 µM | 24% | – | – | – | – | – | – | – |
| CCCCC1(c2cc(O)c3cc(Cc4ccccc4O)c(=O)oc3c2)CCCCC1 | inactive | – | 59% | ≥ 10 µM | 0.961 µM | – | – | – | Active | – | – | – | – |
| CCCCC1(c2cc(O)c3cc(Cc4ccccc4O)c(=O)oc3c2)CCCC1 | inactive | – | 57% | – | 0.854 µM | – | – | – | Active | – | – | – | – |
| CCCCCCC(C)(C)c1cc(O)c2cc(Cc3ccccc3O)c(=O)oc2c1 | inactive | – | – | 15.9 µM | 0.261 µM | – | – | – | Active | – | – | – | – |
| COc1cc(C)cc2oc(=O)c(Cc3ccccc3)cc12 | inactive | 45% | 24% | > 10 µM | 6.74 µM | – | ≥ 10000 nM | ≥ 10 µM | – | – | – | – | – |
| Cc1ccc(C(C)C)c2cc(Cc3ccccc3)c(=O)oc12 | inactive | 24% | 12% | > 10 µM | 5.33 µM | 24% | > 10000 nM | > 10 µM | – | – | – | – | – |
| CCCCCc1cc(OC)c2cc(Cc3ccc(Cl)cc3)c(=O)oc2c1 | inactive | – | 50% | 10 µM | 3.29 µM | – | 578 nM | 0.613 µM | Active | – | Active | – | – |
| Cc1c(O)c(C)c2cc(Cc3ccc(F)cc3)c(=O)oc2c1C | inactive | 34% | 47% | ≥ 10 µM | 10.3 µM | – | 444 nM | > 10 µM | – | – | – | – | – |
| COc1c(C)c(C)c2oc(=O)c(Cc3ccccc3)cc2c1C | inactive | 42% | 46% | ≥ 10 µM | 12.8 µM | – | 1770 nM | ≥ 10 µM | – | – | – | – | – |
| COc1ccccc1Cc1cc2c(C)ccc(C)c2oc1=O | inactive | 16% | 0% | > 10 µM | 7.14 µM | – | 6830 nM | > 10 µM | – | – | – | – | – |
| Cc1ccccc1Cc1cc2c(C)c(O)c(C)c(C)c2oc1=O | inactive | 45% | 38% | > 10 µM | 5.16 µM | – | 1560 nM | ≥ 10 µM | – | – | – | – | – |
| CCCCCCC(C)(C)c1cc(O)c2cc(Cc3ccccc3)c(=O)oc2c1 | inactive | – | – | 8.1 µM | 0.358 µM | – | – | – | Active | Active | – | – | – |
| CCCCCc1cc(O)c2cc(Cc3cccc(O)c3)c(=O)oc2c1 | inactive | – | 27% | > 10 µM | 10.6 µM | – | – | – | – | – | Active | Active | – |
| COc1c(C)c(C)c2oc(=O)c(Cc3ccc(F)cc3)cc2c1C | inactive | 49% | 32% | > 10 µM | 13.5 µM | – | 1480 nM | 10 µM | – | – | – | – | – |
| CCCCC1(c2cc(OC)c3cc(Cc4ccccc4OC)c(=O)oc3c2)CCCCC1 | inactive | 42% | 33% | > 10 µM | > 10 µM | 45% | ≥ 10000 nM | ≥ 10 µM | – | – | – | – | 44% |
| CCCCCc1cc(OC)c2cc(Cc3ccccc3C)c(=O)oc2c1 | inactive | – | 34% | > 10 µM | 5.08 µM | – | – | – | Active | – | Active | – | – |
| CCCCCCCC(C)(C)c1cc(OC)c2cc(Cc3ccccc3OC)c(=O)oc2c1 | inactive | 51% | 33% | > 10 µM | > 10 µM | 47% | – | – | – | – | – | – | 31% |
